What was measured:
[1] = target: T1, Steryl-sulfatase (Homo sapiens, UniProt P08842); experiment: Inhibition of steroid sulfatase in human MCF7 cells using [3H]E1S as substrate after 20 hrs by scintillation spectrometry; assay type: cell-based
T1 sequence (P08842 whole entry): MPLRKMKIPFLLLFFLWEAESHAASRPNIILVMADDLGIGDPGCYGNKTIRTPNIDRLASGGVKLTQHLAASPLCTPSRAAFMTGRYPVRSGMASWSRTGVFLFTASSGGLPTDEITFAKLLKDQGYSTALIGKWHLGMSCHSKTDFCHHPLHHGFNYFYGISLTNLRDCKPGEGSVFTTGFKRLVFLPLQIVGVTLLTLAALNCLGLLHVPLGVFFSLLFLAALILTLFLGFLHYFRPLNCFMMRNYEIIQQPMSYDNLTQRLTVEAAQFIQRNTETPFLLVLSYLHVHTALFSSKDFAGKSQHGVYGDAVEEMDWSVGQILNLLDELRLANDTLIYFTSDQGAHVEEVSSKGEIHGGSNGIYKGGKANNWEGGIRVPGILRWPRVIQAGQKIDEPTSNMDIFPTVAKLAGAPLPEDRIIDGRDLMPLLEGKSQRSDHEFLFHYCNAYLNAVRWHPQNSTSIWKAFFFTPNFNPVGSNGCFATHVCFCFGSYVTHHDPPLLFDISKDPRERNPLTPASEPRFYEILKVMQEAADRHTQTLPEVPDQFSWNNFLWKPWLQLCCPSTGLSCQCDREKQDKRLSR
Outline: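 Intact MCF-7 monolayers incubated 20 h at 37 °C with [3H]E1S (5 pmol, 7 × 10^5 dpm) in serum-free minimal essential medium, with or without inhibitor (0.1–10 range). Estrone product separated from E1S by toluene partition; [14C]estrone corrected procedural losses. 3H/14C counted by scintillation; E1S hydrolysed calculated from 3H counts and substrate specific activity; IC50 derived.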

[2] = target: T1, Steryl-sulfatase
[3] = target: T2, Steryl-sulfatase (Homo sapiens) (UniProt P08842); experiment: Inhibition of steroid sulfatase in human MCF7 cells using [3H]E1S as substrate at 10 uM after 20 hrs by scintillation spectrometry; assay type: cell-based
T2 sequence (whole entry): T1 sequence (P08842 whole entry)
Outline: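 Intact MCF-7 monolayers exposed to inhibitor with [3H]E1S (5 pmol, 60 Ci/mmol) in serum-free minimal essential medium, 20 h at 37 °C. Product estrone split from E1S by toluene partition, with [14C]estrone as recovery marker. 3H and 14C counted by scintillation. E1S hydrolysed calculated from 3H counts, corrected for volumes and 14C recovery, and from substrate specific activity.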

[4] = system: Rattus norvegicus; experiment: Inhibition of steroid sulfatase in rat liver at 10 mg/kg, po; assay type: functional
[5] = system: Rattus norvegicus; experiment: Inhibition of steroid sulfatase in rat liver at 10 mg/kg, sc; assay type: functional; settings: route subcutaneous
[6] = system: Rattus norvegicus; experiment: Inhibition of steroid sulfatase in rat liver at 10 mg/kg, po administered as single dose measured up to 7 days; assay type: functional; settings: 168 h
[7] = system: Rattus norvegicus; experiment: Inhibition of steroid sulfatase in rat liver at 10 mg/kg, sc administered as single dose measured up to 7 days; assay type: functional; settings: 168 h, route subcutaneous
[8] = target: T2, Steryl-sulfatase (Homo sapiens); settings: MCF7, 0.01 uM

Row | IC50 [2] | SMILES | IC50 [1] | other results
1 | – | C[C@]12CC[C@@H]3c4cc(I)c(OS(N)(=O)=O)cc4CC[C@H]3[C@@H]1CCC2=O | 0.81 nM | –
2 | > 10000 nM | C=CCc1cc2c(c(CC=C)c1OS(N)(=O)=O)CC[C@@H]1[C@@H]2CC[C@]2(C)C(=O)CC[C@@H]12 | – | inhibition [3]: < 10%
3 | 5.2 nM | C[C@]12CC[C@@H]3c4cc(C#N)c(OS(N)(=O)=O)cc4CC[C@H]3[C@@H]1CCC2=O | 1.2 nM | –
4 | – | C[C@]12CC[C@@H]3c4cc(Br)c(OS(N)(=O)=O)cc4CC[C@H]3[C@@H]1CCC2=O | 0.11 nM | –
5 | > 10000 nM | Cc1cc2c(cc1OS(N)(=O)=O)CC[C@@H]1[C@@H]2CC[C@]2(C)C(=O)CC[C@@H]12 | – | –
6 | 1200 nM | C[C@]12CC[C@@H]3c4ccc(OS(N)(=O)=O)c(Br)c4CC[C@H]3[C@@H]1CCC2=O | 42 nM | –
7 | 0.1 nM | C[C@]12CC[C@@H]3c4cc(C(F)F)c(OS(N)(=O)=O)cc4CC[C@H]3[C@@H]1CCC2=O | – | –
8 | 2500 nM | C=CCc1cc2c(cc1OS(N)(=O)=O)CC[C@@H]1[C@@H]2CC[C@]2(C)C(=O)CC[C@@H]12 | 37 nM | –
9 | > 10000 nM | CCCc1cc2c(c(CCC)c1OS(N)(=O)=O)CC[C@@H]1[C@@H]2CC[C@]2(C)C(=O)CC[C@@H]12 | – | inhibition [3]: < 10%
10 | > 10000 nM | CN1c2cc3c(cc2OS1(=O)=O)CC[C@@H]1[C@@H]3CC[C@]2(C)C(=O)CC[C@@H]12 | – | –
11 | 2900 nM | CCCc1cc2c(cc1OS(N)(=O)=O)CC[C@@H]1[C@@H]2CC[C@]2(C)C(=O)CC[C@@H]12 | 236 nM | –
12 | > 10000 nM | CCCc1c(OS(N)(=O)=O)ccc2c1CC[C@@H]1[C@@H]2CC[C@]2(C)C(=O)CC[C@@H]12 | – | inhibition [3]: < 10%

Row | SMILES | IC50 [2] | IC50 [1] | other results
13 | C[C@]12CC[C@@H]3c4ccc(OS(N)(=O)=O)c([N+](=O)[O-])c4CC[C@H]3[C@@H]1CCC2=O | 0.8 nM | 0.01 nM | –
14 | C[C@]12CC[C@@H]3c4cc(Cl)c(OS(N)(=O)=O)cc4CC[C@H]3[C@@H]1CCC2=O | 3.4 nM | 0.44 nM | –
15 | C[C@]12CC[C@@H]3c4cc5c(cc4CC[C@H]3[C@@H]1CCC2=O)OS(=O)(=O)N5 | > 10000 nM | – | –
16 | C[C@]12CC[C@@H]3c4cc(F)c(OS(N)(=O)=O)cc4CC[C@H]3[C@@H]1CCC2=O | 5.6 nM | 0.62 nM | –
17 | C[C@]12CC[C@@H]3c4cc([N+](=O)[O-])c(OS(N)(=O)=O)cc4CC[C@H]3[C@@H]1CCC2=O | 70 nM | 8.3 nM | –
18 | C[C@]12CC[C@@H]3c4ccc(OS(N)(=O)=O)cc4CC[C@H]3[C@@H]1CCC2=O [EMATE] | 18 nM | 0.83 nM | inhibition in vivo at 10 mg/kg [4]: 99%; inhibition in vivo at 10 mg/kg [5]: 99%; inhibition in vivo at 10 mg/kg [6]: > 95%; inhibition in vivo at 10 mg/kg [7]: > 95%
19 | C[C@]12CC[C@@H]3c4ccc5c(c4CC[C@H]3[C@@H]1CCC2=O)NS(=O)(=O)O5 | > 10000 nM | – | –
20 | C[C@@]12CCC[C@H]1[C@@H]1CCc3cc(OS(N)(=O)=O)ccc3[C@H]1CC2 | 199 nM | – | inhibition [8]: 97%
21 | CCc1cc2c(cc1OS(N)(=O)=O)CC[C@@H]1[C@@H]2CC[C@]2(C)C(=O)CC[C@@H]12 | 820 nM | – | –

Source: ChEMBL document CHEMBL2010652, “Synthesis and evaluation of analogues of estrone-3-O-sulfamate as potent steroid sulfatase inhibitors” (Bioorg Med Chem, 2012)
